The source made the active and inactive calls. The calls are words filed in the database; no cut-off is given here.

The subject of experiment [1] is PC-12. The experiment can be described thus: Neuroprotective activity against etoposide-induced apoptosis in rat PC12 cells assessed as cell viability at 3 uM pretreated for 4 hrs followed by etoposide challenge measured after 48 hrs by PrestoBlue assay (reference value: 52.13 +/- 1.13%). The experiment is classed as functional. Conditions: read-out: Activity. The gist of the method: (§1)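 PC12 cells were plated at 50000/well on collagen-coated plates and left overnight. They were pretreated 4 h with compound, then given 15 μg/mL etoposide. Viability was read at 48 h by PrestoBlue (ex 560/em 590 nm). n = 3, mean ± SEM, as % viability.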

Experiment [2] has as its system PC-12. The experiment can be described thus: Neuroprotective activity against H2O2-induced apoptosis in rat PC12 cells assessed as increase in cell viability at 1 to 30 uM after 4 hrs by PrestoBlue assay. The experiment is classed as functional, cell-based. The gist of the method: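 PC12 cells were exposed to 400 μM H2O2 with compounds at 1–30 μM. Viability was measured after 4 h with PrestoBlue.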

Experiment [3] relates to PC-12. The experiment can be described thus: Neuroprotective activity against etoposide-induced apoptosis in rat PC12 cells assessed as increase in Bcl2/Bax ratio at 0.1 uM pretreated for 4 hrs followed by etoposide challenge measured after 24 hrs by Western blot method. Format: functional. The gist of the method:
(§2)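 PC12 cells were pretreated 4 h with compound before etoposide and lysed after 24 or 48 h. 50 μg protein was run on 10% SDS gel and blotted. Probes were Bcl-2 (1:1000), Bax (1:500) and actin, with HRP chemiluminescence and densitometric Bcl-2/Bax ratio. n = 2, mean ± SEM.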

Experiment [4] relates to PC-12. The experiment can be described thus: Induction of autophagy in rat PC12 cells assessed as increase in beclin 1 expression after 24 hrs by Western blot method. Format: functional, cell-based. The gist of the method:
(§3)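 PC12 lysates were taken after 24 h of compound treatment. 50 μg protein was run on 10% SDS gel and transferred to nitrocellulose. Blots were blocked in 5% BSA, probed overnight at 4 °C with beclin 1 (1:2000) and actin (1:5000), then HRP secondary. Chemiluminescence was quantified by densitometry.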
(A western blot detects proteins with antibodies after separation by electrophoresis.)

In experiment [5] the test system is IMR-90. In words: Neuroprotective activity against etoposide-induced apoptosis in human IMR90-c4 cells assessed as increase in cell viability at 0.1 uM pretreated for 4 hrs followed by etoposide challenge measured after 36 hrs by PrestoBlue assay relative to control. Format: functional. The gist of the method: (§4)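 IMR90-c4 iPSC-derived neurons were plated at 16000 cells/well on poly-D-lysine/laminin and matured. They were pretreated 4 h with compound, then given 15 μg/mL etoposide. Viability was read at 36 h by PrestoBlue fluorescence (ex 560/em 590 nm).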

Experiment [6] relates to PC-12. The experiment can be described thus: Induction of autophagy in rat PC12 cells after 48 hrs by MDC staining-based flow cytometric method. The experiment is classed as functional, cell-based. The gist of the method: (§5)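 PC12 cells were treated for 48 h and then stained with 0.5 mM monodansylcadaverine for 30 min at 37 °C. Trypsinized cells were pooled with floating cells and resuspended in PBS/1% FBS. 10000 cells were read by flow cytometry in the FITC channel after gating out debris. MDC staining is expressed relative to vehicle.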

Experiment [7] deals with PC-12. The experiment can be described thus: Neuroprotective activity against etoposide-induced apoptosis in rat PC12 cells assessed as increase in Bcl2/Bax ratio at 3 uM pretreated for 4 hrs followed by etoposide challenge measured after 24 hrs by Western blot method. Format: functional. The gist of the method:
as §2

In experiment [8] the target is T1, Glutamate [NMDA] receptor (Homo sapiens) (UniProt Q05586+Q12879+Q13224+O15399+O60391+Q14957+Q8TCU5). In words: Antagonist activity at NMDA receptor in human IMR90-c4 cells assessed as decrease in NMDA-mediated reduction in cell viability at 0.1 to 30 uM by PrestoBlue assay. The experiment is classed as cell-based. The gist of the method: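 Neurons differentiated from IMR90-c4 iPSCs over roughly 21 days, then challenged with 500 μM NMDA. Viability was read with PrestoBlue. n = 1 with 4 technical replicates; % viability given as mean ± SEM.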

Experiment [9] concerns PC-12. The experiment can be described thus: Neuroprotective activity against etoposide-induced apoptosis in rat PC12 cells assessed as cell viability at 0.1 uM pretreated for 4 hrs followed by etoposide challenge measured after 48 hrs by PrestoBlue assay relative to control. The experiment is classed as functional. Conditions: read-out: Activity. The gist of the method:
as §1

In experiment [10] the test system is IMR90-c4. In words: Neuroprotective activity against etoposide-induced apoptosis in human IMR90-c4 cells assessed as increase in cell viability at 0.1 to 3 uM pretreated for 4 hrs followed by etoposide challenge measured after 36 hrs by PrestoBlue assay. The experiment is classed as functional, cell-based. The gist of the method: as §4
Experiment [11] relates to PC-12. In words: Induction of autophagy in rat PC12 cells assessed as increase in beclin 1 expression at 0.1 uM after 24 hrs by Western blot method relative to control. The experiment is classed as functional. The gist of the method:
as §3

Experiment [12] relates to PC-12. The experiment can be described thus: Neuroprotective activity against etoposide-induced apoptosis in rat PC12 cells assessed as increase in Bcl2/Bax ratio at 0.1 uM pretreated for 4 hrs followed by etoposide challenge measured after 48 hrs by Western blot method. The experiment is classed as functional, cell-based. The gist of the method:
as §2

Experiment [13] relates to PC-12. The experiment can be described thus: Neuroprotective activity against etoposide-induced apoptosis in rat PC12 cells assessed as increase in Bcl2/Bax ratio at 3 uM pretreated for 4 hrs followed by etoposide challenge measured after 48 hrs by Western blot method. The experiment is classed as functional, cell-based. The gist of the method:
as §2

Experiment [14] in a line: Neuroprotective activity against etoposide-induced apoptosis in human IMR90-c4 cells assessed as cell viability at 3 uM pretreated for 4 hrs followed by etoposide challenge measured after 36 hrs by PrestoBlue assay relative to control. Format: functional. Conditions: read-out: Activity. The gist of the method:
as §4

For experiment [15], the system named is PC-12. The experiment can be described thus: Neuroprotective activity in rat PC12 cells assessed as decrease in H2O2-induced reactive oxygen species generation at 10 uM by CellROX/DAPI-blue staining-based fluorescence microscopic method. Format: functional, cell-based. The gist of the method: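 PC12 cells were grown in RPMI with 10% horse serum and 5% FBS on collagen-coated plates. ROS was induced with H2O2 and cells exposed to compound. Staining used CellROX green plus DAPI, imaged by fluorescence microscopy at 40×.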

Experiment [16] concerns IMR90-c4. The experiment can be described thus: Neuroprotective activity against etoposide-induced apoptosis in human IMR90-c4 cells assessed as increase in cell viability at 10 to 30 uM pretreated for 4 hrs followed by etoposide challenge measured after 36 hrs by PrestoBlue assay. Format: functional, cell-based. The gist of the method: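 Neurons derived from IMR90-c4 iPSCs were seeded at 16000 cells/well on poly-D-lysine/laminin and matured at 37 °C, 5% CO2. Compound pretreatment lasted 4 h before 15 μg/mL etoposide. PrestoBlue fluorescence (ex 560/em 590 nm) was read after 36 h.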

Experiment [17] addresses T1, Glutamate [NMDA] receptor (Homo sapiens). In words: Antagonist activity at NMDA receptor in human IMR90-c4 cells assessed as decrease in NMDA-mediated reduction in cell viability at 0.1 to 10 uM by PrestoBlue assay. The experiment is classed as cell-based. The gist of the method: (§6)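 IMR90-c4 iPSCs differentiated to neurons (NSC, NPC, then 21 days maturation on poly-D-lysine/laminin). Neurons challenged with 500 μM NMDA. Viability read with PrestoBlue. n = 1 with 4 technical replicates, mean ± SEM.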

The subject of experiment [18] is PC-12. The experiment can be described thus: Induction of autophagy in rat PC12 cells at 3 uM after 48 hrs by MDC staining-based flow cytometric method relative to control. Format: functional. The gist of the method:
as §5
(In general: In flow cytometry, cells or beads pass a laser one at a time.)

Experiment [19] deals with T1, Glutamate [NMDA] receptor (Homo sapiens). In words: Antagonist activity at NMDA receptor in human IMR90-c4 cells assessed as decrease in NMDA-mediated reduction in cell viability at 30 uM by PrestoBlue assay. The experiment is classed as cell-based. The gist of the method:
as §6

Experiment [20] deals with IMR90-c4. The experiment can be described thus: Neuroprotective activity against etoposide-induced apoptosis in human IMR90-c4 cells assessed as increase in cell viability at 3 to 30 uM pretreated for 4 hrs followed by etoposide challenge measured after 36 hrs by PrestoBlue assay. Format: functional, cell-based. The gist of the method: as §4
In experiment [21] the test system is PC-12. In words: Neuroprotective activity against etoposide-induced apoptosis in rat PC12 cells assessed as increase in cell viability at 0.1 uM pretreated for 4 hrs followed by etoposide challenge measured after 48 hrs by PrestoBlue assay relative to control. The experiment is classed as functional, cell-based. The gist of the method:
as §1

Experiment [22] in a line: Neuroprotective activity against etoposide-induced apoptosis in human IMR90-c4 cells assessed as increase in cell viability at 3 uM pretreated for 4 hrs followed by etoposide challenge measured after 36 hrs by PrestoBlue assay relative to control. The experiment is classed as functional. The gist of the method: as §4
Experiment [23] relates to PC-12. In words: Induction of autophagy in rat PC12 cells at 10 uM after 48 hrs by MDC staining-based flow cytometric method relative to control. Format: functional. The gist of the method:
as §5

In experiment [24] the test system is SH-SY5Y. In words: Neuroprotective activity against etoposide-induced apoptosis in human SH-SY5Y cells assessed as cell viability at 3 uM pretreated for 4 hrs followed by etoposide challenge measured after 12 to 48 hrs by PrestoBlue assay relative to control. Conditions: read-out: Activity. The experiment is classed as functional. The gist of the method: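 SH-SY5Y cells were plated at 50000/well and left overnight at 37 °C, 5% CO2. They were pretreated 4 h with compound, then given etoposide; methods give 5 μg/mL read at 48 h, while the legend states 5 μM for 12 h. PrestoBlue fluorescence (ex 560/em 590 nm).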

Experiment [25] has as its system PC-12. In words: Induction of autophagy in rat PC12 cells assessed as increase in beclin 1 expression at 3 uM after 24 hrs by Western blot method relative to control. The experiment is classed as functional. The gist of the method: as §3

Turning to `CCCCCCOC(=O)Nc1ccc(NCc2ccc(F)cc2)nc1N`, the viability at 3 µM in experiment [1] came out at 78.5%.

As for `CCOC(=O)Nc1ccc(NCc2ccc(C(F)(F)F)cc2)nc1N`, the result in [2], in [12] and in experiment [13] was inactive. The Activity was 159% in [3]; “Dose-dependent effect” in [4]; 75 - 76% in [5]; “Dose-dependent effect” in experiment [6]; 232% in [7]; 18% in experiment [11]. Moreover, the viability at 3 µM in experiment [1] stood at 68.4%. In addition, the inhibition result in experiment [8] is “inactive”. For the same compound, the viability at 0.1 µM in [9] amounted to 84%. The outcome in experiment [10] was Active.

In the case of `CCOC(=O)Nc1ccc(OCc2ccc(C(F)(F)F)cc2)nc1N`, the Activity entry in [4] was “Dose-dependent effect”. Also, the viability at 3 µM in [14] was found to be 65%. For the same compound, the outcome in [13] was inactive.

For `CCOC(=O)Nc1ccc(NCc2ccc(F)cc2)cc1N` [EZOGABINE], the result in [2], in experiment [15] and in experiment [16] was Active. The Activity in [7] is 64%. Moreover, the inhibition result in experiment [17] was “inactive”. The “fold change (FC)” value in experiment [18] came out at 2. Further, the inhibition result in experiment [19] was “Active”. In experiment [13], the result was inactive.

As for `CCCOC(=O)Nc1ccc(NCc2ccc(F)cc2)nc1N`, in experiment [1], the viability at 3 µM was 46.7%.

Regarding `Nc1nc(NCc2ccc(F)cc2)ccc1NC(=O)OCc1ccccc1`, the result in experiment [2] and in [15] was inactive. Also, the viability at 3 µM in experiment [1] is 81.2%. The result in experiment [20], in experiment [21] and in experiment [13] was Active. For the same compound, the inhibition result in experiment [8] is “inactive”. For the same compound, in experiment [22], the Activity is on record as 79%. Also, the “fold change (FC)” value in experiment [18] is given as 3.

Take `CCOC(=O)Nc1ccc(NCc2ccc(F)cc2)nc1N` [FLUPIRTINE]: the result in experiment [2], in experiment [15] and in experiment [20] was Active. Further, the “fold change (FC)” value was determined as 8 in experiment [23] and 2 in experiment [18]. Also, the viability at 3 µM in [1] was determined as 79.5%; in [24] it was 69%; in experiment [14], 70%. Besides, the results for the Activity in experiment [7] and in [25] were 68% and 32%, respectively. In addition, the inhibition entry in experiment [17] is “inactive”. In addition, in experiment [19], the inhibition result is “Active”. Further, the result in experiment [13] was inactive.

In the case of `CCOC(=O)Nc1cnc(NCc2ccc(F)cc2)cc1C`, the viability at 3 µM in [1] came to 53.8%.

Turning to `CCOC(=O)Nc1ccc(NCc2ccc(C(F)(F)F)nc2)nc1N`, in experiment [1], the viability at 3 µM amounted to 81.6%. In addition, in [9], the viability at 0.1 µM came out at 74%.

`Nc1nc(NCc2ccc(F)cc2)ccc1NC(=O)OCCCl`: in experiment [1], the viability at 3 µM stood at 53.9%.

Source of the values: ChEMBL document CHEMBL4028889 (2017).
